Source: ChEMBL document CHEMBL1137333, “Synthesis, radiosynthesis, and biological evaluation of carbon-11 labeled 2beta-carbomethoxy-3beta-(3'-((Z)-2-haloethenyl)phenyl)nortropanes: candidate radioligands for in vivo imaging of the serotonin transporter with positron emission tomography” (J Med Chem, 2006)

Key:
Cynomolgus monkey [1] = assay: Uptake in anesthetized cynomolgus monkey medulla after 4.5 mins; type: ADME, organism-based, Medulla of organ; conditions: in vivo, 0.075 h
How it was run: (§1)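 Baseline microPET scan (P4 scanner) of anesthetized cynomolgus monkeys after injection of the carbon-11 labelled nortropane tracer. Two baseline studies were run per tracer. Radioactivity was followed over time in regional brain time-activity curves.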

Cynomolgus monkey [2] = assay: Uptake in anesthetized cynomolgus monkey putamen after 115.0 mins; type: ADME, organism-based; conditions: in vivo
How it was run: (§2)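 Baseline microPET (Concorde P4) scan in anesthetized cynomolgus monkeys after injection of the carbon-11 labeled tracer, with no chase drug. Regional brain time-activity curves were followed over the scan. Tracer radiochemical purity and specific activity were determined by analytical HPLC at the time of injection.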

Cynomolgus monkey [3] = assay: Uptake in anesthetized cynomolgus monkey thalamus after 3.5 mins; type: ADME, organism-based; conditions: in vivo; how it was run: as §2
Cynomolgus monkey [4] = assay: Uptake in anesthetized cynomolgus monkey putamen after 12.5 mins; type: ADME, organism-based; conditions: in vivo; how it was run: as §2
Cynomolgus monkey [5] = assay: Uptake in anesthetized cynomolgus monkey caudate after 2.5 mins; type: ADME, organism-based, Caudate nucleus; conditions: in vivo
How it was run: (§3)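 Baseline microPET (Concorde P4) regional brain time-activity curves in anesthetized cynomolgus monkey following injection of the [11C]-labelled tracer, with radioactivity followed over the scan.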

Cynomolgus monkey [6] = assay: Uptake in anesthetized cynomolgus monkey frontal after 3.5 mins; type: ADME, organism-based, Frontal cortex; conditions: in vivo; how it was run: as §1
Cynomolgus monkey [7] = assay: Uptake in anesthetized cynomolgus monkey cerebellum after 45.0 mins; type: ADME, organism-based; conditions: in vivo, 0.75 h; how it was run: as §3
Cynomolgus monkey [8] = assay: Uptake in anesthetized cynomolgus monkey midbrain after 105.0 mins; type: ADME, organism-based; conditions: in vivo, 1.75 h; how it was run: as §1
Cynomolgus monkey [9] = assay: Uptake in anesthetized cynomolgus monkey cerebellum after 115.0 mins; type: ADME, organism-based; conditions: in vivo; how it was run: as §3
Cynomolgus monkey [10] = assay: Uptake in anesthetized cynomolgus monkey pons after 27.5 mins; type: ADME, organism-based; conditions: in vivo; how it was run: as §2
Cynomolgus monkey [11] = assay: Uptake in anesthetized cynomolgus monkey putamen after 85.0 mins; type: ADME, organism-based; conditions: in vivo; how it was run: as §2
Cynomolgus monkey [12] = assay: Uptake in anesthetized cynomolgus monkey putamen after 6.5 mins; type: ADME, organism-based; conditions: in vivo; how it was run: as §2
Cynomolgus monkey [13] = assay: Uptake in anesthetized cynomolgus monkey frontal after 15.5 mins; type: ADME, organism-based, Frontal cortex; conditions: in vivo; how it was run: as §1
Cynomolgus monkey [14] = assay: Ratio of uptake in frontal to cerebellum of anesthetized cynomolgus monkey after 65 mins; type: ADME, organism-based; conditions: in vivo
How it was run: (§4)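 Baseline microPET (Concorde P4) in anesthetized cynomolgus monkey after injection of the [11C]-labelled tracer. Regional time-activity curves were taken, and each region's uptake was divided by cerebellum uptake (low-SERT reference) at 65, 85 and 105 min postinjection.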

Cynomolgus monkey [15] = assay: Uptake in anesthetized cynomolgus monkey putamen after 9.5 mins; type: ADME, organism-based; conditions: in vivo; how it was run: as §2
Cynomolgus monkey [16] = assay: Uptake in anesthetized cynomolgus monkey medulla after 35.0 mins; type: ADME, organism-based, Medulla of organ; conditions: in vivo; how it was run: as §1
Cynomolgus monkey [17] = assay: Uptake in anesthetized cynomolgus monkey medulla after 75.0 mins; type: ADME, organism-based, Medulla of organ; conditions: in vivo, 1.25 h; how it was run: as §1
Cynomolgus monkey [18] = assay: Uptake in anesthetized cynomolgus monkey frontal after 45.0 mins; type: ADME, organism-based, Frontal cortex; conditions: in vivo, 0.75 h; how it was run: as §1
Cynomolgus monkey [19] = assay: Uptake in anesthetized cynomolgus monkey caudate after 75.0 mins; type: ADME, organism-based, Caudate nucleus; conditions: in vivo, 1.25 h; how it was run: as §3
Cynomolgus monkey [20] = assay: Uptake in anesthetized cynomolgus monkey medulla after 115.0 mins; type: ADME, organism-based, Medulla of organ; conditions: in vivo; how it was run: as §1
Cynomolgus monkey [21] = assay: Uptake in anesthetized cynomolgus monkey caudate after 0.5 mins; type: ADME, organism-based, Caudate nucleus; conditions: in vivo; how it was run: as §3
Cynomolgus monkey [22] = assay: Uptake in anesthetized cynomolgus monkey putamen after 3.5 mins; type: ADME, organism-based; conditions: in vivo; how it was run: as §2
Cynomolgus monkey [23] = assay: Uptake in anesthetized cynomolgus monkey thalamus after 65.0 mins; type: ADME, organism-based; conditions: in vivo; how it was run: as §2
Cynomolgus monkey [24] = assay: Ratio of uptake in midbrain to cerebellum of anesthetized cynomolgus monkey after 85 mins; type: ADME, organism-based; conditions: in vivo; how it was run: as §4
Cynomolgus monkey [25] = assay: Ratio of uptake in medulla to cerebellum of anesthetized cynomolgus monkey after 65 mins; type: ADME, organism-based; conditions: in vivo; how it was run: as §4
Cynomolgus monkey [26] = assay: Uptake in anesthetized cynomolgus monkey medulla after 65.0 mins; type: ADME, organism-based, Medulla of organ; conditions: in vivo; how it was run: as §1
Cynomolgus monkey [27] = assay: Uptake in anesthetized cynomolgus monkey thalamus after 85.0 mins; type: ADME, organism-based; conditions: in vivo; how it was run: as §2
Cynomolgus monkey [28] = assay: Uptake in anesthetized cynomolgus monkey medulla after 1.5 mins; type: ADME, organism-based, Medulla of organ; conditions: in vivo, 0.025 h; how it was run: as §1
Cynomolgus monkey [29] = assay: Uptake in anesthetized cynomolgus monkey medulla after 15.5 mins; type: ADME, organism-based, Medulla of organ; conditions: in vivo; how it was run: as §1
Cynomolgus monkey [30] = assay: Ratio of uptake in caudate to cerebellum of anesthetized cynomolgus monkey after 65 mins; type: ADME, organism-based; conditions: in vivo; how it was run: as §4
Cynomolgus monkey [31] = assay: Uptake in anesthetized cynomolgus monkey midbrain after 55.0 mins; type: ADME, organism-based; conditions: in vivo; how it was run: as §1
Cynomolgus monkey [32] = assay: Uptake in anesthetized cynomolgus monkey putamen after 45.0 mins; type: ADME, organism-based; conditions: in vivo, 0.75 h; how it was run: as §2
Cynomolgus monkey [33] = assay: Ratio of uptake in thalamus to cerebellum of anesthetized cynomolgus monkey after 105 mins; type: ADME, organism-based; conditions: in vivo, 1.75 h; how it was run: as §4
Cynomolgus monkey [34] = assay: Uptake in anesthetized cynomolgus monkey medulla after 105.0 mins; type: ADME, organism-based, Medulla of organ; conditions: in vivo, 1.75 h; how it was run: as §1
Cynomolgus monkey [35] = assay: Ratio of uptake in caudate to cerebellum of anesthetized cynomolgus monkey after 85 mins; type: ADME, organism-based; conditions: in vivo; how it was run: as §4

Structure (SMILES): [11CH3]OC(=O)[C@@H]1C2CCC(C[C@@H]1c1cccc(/C=C/Br)c1)N2 (stereo not given in full)
- Drug uptake (Cynomolgus monkey [1]): 3.57
- Drug uptake (Cynomolgus monkey [2]): 7.1
- Drug uptake (Cynomolgus monkey [3]): 1.54
- Drug uptake (Cynomolgus monkey [4]): 5.62
- Drug uptake (Cynomolgus monkey [5]): 0.73
- Drug uptake (Cynomolgus monkey [6]): 1.07
- Drug uptake (Cynomolgus monkey [7]): 5.58
- Drug uptake (Cynomolgus monkey [8]): 7.72
- Drug uptake (Cynomolgus monkey [9]): 3.76
- Drug uptake (Cynomolgus monkey [10]): 6.51
- Drug uptake (Cynomolgus monkey [11]): 7.16
- Drug uptake (Cynomolgus monkey [12]): 4.44
- Drug uptake (Cynomolgus monkey [13]): 3.21
- Ratio (Cynomolgus monkey [14]): 1
- Drug uptake (Cynomolgus monkey [15]): 5.41
- Drug uptake (Cynomolgus monkey [16]): 7.19
- Drug uptake (Cynomolgus monkey [17]): 7.18
- Drug uptake (Cynomolgus monkey [18]): 3.76
- Drug uptake (Cynomolgus monkey [19]): 6.61
- Drug uptake (Cynomolgus monkey [20]): 6.59
- Drug uptake (Cynomolgus monkey [21]): 0.01
- Drug uptake (Cynomolgus monkey [22]): 1.96
- Drug uptake (Cynomolgus monkey [23]): 6.39
- Ratio (Cynomolgus monkey [24]): 1.8
- Ratio (Cynomolgus monkey [25]): 1.4
- Drug uptake (Cynomolgus monkey [26]): 7.11
- Drug uptake (Cynomolgus monkey [27]): 6.55
- Drug uptake (Cynomolgus monkey [28]): 0.4
- Drug uptake (Cynomolgus monkey [29]): 6.52
- Ratio (Cynomolgus monkey [30]): 1.4
- Drug uptake (Cynomolgus monkey [31]): 7.74
- Drug uptake (Cynomolgus monkey [32]): 7.28
- Ratio (Cynomolgus monkey [33]): 1.6
- Drug uptake (Cynomolgus monkey [34]): 6.81
- Ratio (Cynomolgus monkey [35]): 1.5
